Data reported in ChEMBL document CHEMBL5376013, “Design, synthesis and biological evaluation of novel morpholinopyrimidine-5-carbonitrile derivatives as dual PI3K/mTOR inhibitors” (RSC Med Chem, 2024).

Tests used:
Type in all cases: functional
Settings in all cases: read-out: GI
HL-60 = experiment: Antitumor activity against human HL-60 cells assessed as growth inhibition at 10 uM relative to control
Summary of the method: (§1)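 After drug addition, plates were incubated 48 h at 37 °C under 5% CO2. Adherent cells were fixed with cold TCA (10% final, 60 min, 4 °C) and suspension cells with 16% final TCA. Staining used 0.4% SRB in 1% acetic acid, solubilized in 10 mM trizma, read at A515. Percent growth was calculated from time-zero, control and treated absorbances.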

RPMI-8226 = experiment: Antitumor activity against human RPMI-8226 cells assessed as growth inhibition at 10 uM relative to control; summary of the method: as §1
SR = experiment: Antitumor activity against human SR cells assessed as growth inhibition at 10 uM relative to control
Summary of the method: (§2)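 Drug exposure 48 h at 37 °C, 5% CO2. Adherent cells fixed with cold TCA (10% final), suspension cells with TCA (16% final). Stained with 0.4% SRB in 1% acetic acid, dissolved in 10 mM Tris, A515. Growth relative to time-zero and untreated control.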

EKVX = experiment: Antitumor activity against human EKVX cells assessed as growth inhibition at 10 uM relative to control; summary of the method: as §1
HOP-62 = experiment: Antitumor activity against human HOP-62 cells assessed as growth inhibition at 10 uM relative to control; summary of the method: as §1
HOP-92 = experiment: Antitumor activity against human HOP-92 cells assessed as growth inhibition at 10 uM relative to control; summary of the method: as §1
NCI-H226 = experiment: Antitumor activity against human NCI-H226 cells assessed as growth inhibition at 10 uM relative to control; summary of the method: as §1
NCI-H23 = experiment: Antitumor activity against human NCI-H23 cells assessed as growth inhibition at 10 uM relative to control; summary of the method: as §1
NCI-H322M = experiment: Antitumor activity against human NCI-H322M cells assessed as growth inhibition at 10 uM relative to control; summary of the method: as §1
NCI-H460 = experiment: Antitumor activity against human NCI-H460 cells assessed as growth inhibition at 10 uM relative to control; summary of the method: as §1
NCI-H522 = experiment: Antitumor activity against human NCI-H522 cells assessed as growth inhibition at 10 uM relative to control; summary of the method: as §1
COLO 205 = experiment: Antitumor activity against human COLO 205 cells assessed as growth inhibition at 10 uM relative to control; summary of the method: as §1
HCC 2998 = experiment: Antitumor activity against human HCC 2998 cells assessed as growth inhibition at 10 uM relative to control; summary of the method: as §1
HCT-116 = experiment: Antitumor activity against human HCT-116 cells assessed as growth inhibition at 10 uM relative to control; summary of the method: as §1
HT-29 = experiment: Antitumor activity against human HT-29 cells assessed as growth inhibition at 10 uM relative to control; summary of the method: as §1
KM12 = experiment: Antitumor activity against human KM12 cells assessed as growth inhibition at 10 uM relative to control; summary of the method: as §1
SW-620 = experiment: Antitumor activity against human SW-620 cells assessed as growth inhibition at 10 uM relative to control; summary of the method: as §2
SF-268 = experiment: Antitumor activity against human SF-268 cells assessed as growth inhibition at 10 uM relative to control; summary of the method: as §1
SF-295 = experiment: Antitumor activity against human SF-295 cells assessed as growth inhibition at 10 uM relative to control; summary of the method: as §1
SF-539 = experiment: Antitumor activity against human SF-539 cells assessed as growth inhibition at 10 uM relative to control; summary of the method: as §1
SNB-19 = experiment: Antitumor activity against human SNB-19 cells assessed as growth inhibition at 10 uM relative to control; summary of the method: as §2
SNB-75 = experiment: Antitumor activity against human SNB-75 cells assessed as growth inhibition at 10 uM relative to control; summary of the method: as §2
U-251 = experiment: Antitumor activity against human U-251 cells assessed as growth inhibition at 10 uM relative to control; summary of the method: as §2
Malme-3M = experiment: Antitumor activity against human Malme-3M cells assessed as growth inhibition at 10 uM relative to control; summary of the method: as §1
M14 = experiment: Antitumor activity against human M14 cells assessed as growth inhibition at 10 uM relative to control; summary of the method: as §1
MDA-MB-435 = experiment: Antitumor activity against human MDA-MB-435 cells assessed as growth inhibition at 10 uM relative to control; summary of the method: as §1
SK-MEL-2 = experiment: Antitumor activity against human SK-MEL-2 cells assessed as growth inhibition at 10 uM relative to control; summary of the method: as §1
SK-MEL-28 = experiment: Antitumor activity against human SK-MEL-28 cells assessed as growth inhibition at 10 uM relative to control; summary of the method: as §2
SK-MEL-5 = experiment: Antitumor activity against human SK-MEL-5 cells assessed as growth inhibition at 10 uM relative to control; summary of the method: as §2
UACC-257 = experiment: Antitumor activity against human UACC-257 cells assessed as growth inhibition at 10 uM relative to control; summary of the method: as §2
UACC-62 = experiment: Antitumor activity against human UACC-62 cells assessed as growth inhibition at 10 uM relative to control; summary of the method: as §2
IGROV-1 = experiment: Antitumor activity against human IGROV-1 cells assessed as growth inhibition at 10 uM relative to control; summary of the method: as §1
OVCAR-4 = experiment: Antitumor activity against human OVCAR-4 cells assessed as growth inhibition at 10 uM relative to control; summary of the method: as §1
OVCAR-5 = experiment: Antitumor activity against human OVCAR-5 cells assessed as growth inhibition at 10 uM relative to control; summary of the method: as §1
NCI/ADR-RES = experiment: Antitumor activity against human NCI-ADR-RES cells assessed as growth inhibition at 10 uM relative to control; summary of the method: as §1
SK-OV-3 = experiment: Antitumor activity against human SK-OV-3 cells assessed as growth inhibition at 10 uM relative to control; summary of the method: as §2
786-0 = experiment: Antitumor activity against human 786-0 cells assessed as growth inhibition at 10 uM relative to control; summary of the method: as §1
A498 = experiment: Antitumor activity against human A498 cells assessed as growth inhibition at 10 uM relative to control; summary of the method: as §1
CAKI-1 = experiment: Antitumor activity against human CAKI-1 cells assessed as growth inhibition at 10 uM relative to control; summary of the method: as §1
RXF 393 = experiment: Antitumor activity against human RXF 393 cells assessed as growth inhibition at 10 uM relative to control; summary of the method: as §1
SN12C = experiment: Antitumor activity against human SN12C cells assessed as growth inhibition at 10 uM relative to control; summary of the method: as §2
TK-10 = experiment: Antitumor activity against human TK-10 cells assessed as growth inhibition at 10 uM relative to control; summary of the method: as §2
UO-31 = experiment: Antitumor activity against human UO-31 cells assessed as growth inhibition at 10 uM relative to control; summary of the method: as §2
MDA-MB-231 = experiment: Antitumor activity against human MDA-MB-231 cells assessed as growth inhibition at 10 uM relative to control; summary of the method: as §1
Hs-578T = experiment: Antitumor activity against human Hs-578T cells assessed as growth inhibition at 10 uM relative to control; summary of the method: as §1
T47D = experiment: Antitumor activity against human T47D cells assessed as growth inhibition at 10 uM relative to control; summary of the method: as §2

Compound: N#Cc1c(-c2ccc(Cl)cc2)nc(NN)nc1N1CCOCC1
- inhibition of growth at 10 µM (HL-60): < 1%
- inhibition of growth at 10 µM (RPMI-8226): < 1%
- inhibition of growth at 10 µM (SR): 26.9%
- inhibition of growth at 10 µM (EKVX): 14.3%
- inhibition of growth at 10 µM (HOP-62): 14.4%
- inhibition of growth at 10 µM (HOP-92): 10.6%
- inhibition of growth at 10 µM (NCI-H226): 14.1%
- inhibition of growth at 10 µM (NCI-H23): 11.7%
- inhibition of growth at 10 µM (NCI-H322M): < 1%
- inhibition of growth at 10 µM (NCI-H460): < 1%
- inhibition of growth at 10 µM (NCI-H522): < 1%
- inhibition of growth at 10 µM (COLO 205): < 1%
- inhibition of growth at 10 µM (HCC 2998): < 1%
- inhibition of growth at 10 µM (HCT-116): < 1%
- inhibition of growth at 10 µM (HT-29): < 1%
- inhibition of growth at 10 µM (KM12): < 1%
- inhibition of growth at 10 µM (SW-620): < 1%
- inhibition of growth at 10 µM (SF-268): < 1%
- inhibition of growth at 10 µM (SF-295): < 1%
- inhibition of growth at 10 µM (SF-539): 12.3%
- inhibition of growth at 10 µM (SNB-19): < 1%
- inhibition of growth at 10 µM (SNB-75): 26.9%
- inhibition of growth at 10 µM (U-251): < 1%
- inhibition of growth at 10 µM (Malme-3M): < 1%
- inhibition of growth at 10 µM (M14): < 1%
- inhibition of growth at 10 µM (MDA-MB-435): < 1%
- inhibition of growth at 10 µM (SK-MEL-2): < 1%
- inhibition of growth at 10 µM (SK-MEL-28): < 1%
- inhibition of growth at 10 µM (SK-MEL-5): < 1%
- inhibition of growth at 10 µM (UACC-257): < 1%
- inhibition of growth at 10 µM (UACC-62): 10.7%
- inhibition of growth at 10 µM (IGROV-1): 15.9%
- inhibition of growth at 10 µM (OVCAR-4): < 1%
- inhibition of growth at 10 µM (OVCAR-5): < 1%
- inhibition of growth at 10 µM (NCI/ADR-RES): < 1%
- inhibition of growth at 10 µM (SK-OV-3): < 1%
- inhibition of growth at 10 µM (786-0): < 1%
- inhibition of growth at 10 µM (A498): 27.8%
- inhibition of growth at 10 µM (CAKI-1): 20.8%
- inhibition of growth at 10 µM (RXF 393): < 1%
- inhibition of growth at 10 µM (SN12C): < 1%
- inhibition of growth at 10 µM (TK-10): < 1%
- inhibition of growth at 10 µM (UO-31): 34.1%
- inhibition of growth at 10 µM (MDA-MB-231): 14.5%
- inhibition of growth at 10 µM (Hs-578T): < 1%
- inhibition of growth at 10 µM (T47D): 17.4%

Compound: N#Cc1c(-c2ccc(Cl)cc2)nc(N/N=C/c2cccc(Cl)c2)nc1N1CCOCC1
- inhibition of growth at 10 µM (HL-60): 28.5%
- inhibition of growth at 10 µM (RPMI-8226): 35%
- inhibition of growth at 10 µM (SR): 91.3%
- inhibition of growth at 10 µM (EKVX): 22.3%
- inhibition of growth at 10 µM (HOP-62): < 1%
- inhibition of growth at 10 µM (HOP-92): 10.7%
- inhibition of growth at 10 µM (NCI-H226): 10.7%
- inhibition of growth at 10 µM (NCI-H23): < 1%
- inhibition of growth at 10 µM (NCI-H322M): 11.2%
- inhibition of growth at 10 µM (NCI-H460): < 1%
- inhibition of growth at 10 µM (NCI-H522): < 1%
- inhibition of growth at 10 µM (COLO 205): 39%
- inhibition of growth at 10 µM (HCC 2998): < 1%
- inhibition of growth at 10 µM (HCT-116): 29.2%
- inhibition of growth at 10 µM (HT-29): 59.6%
- inhibition of growth at 10 µM (KM12): < 1%
- inhibition of growth at 10 µM (SW-620): 46.7%
- inhibition of growth at 10 µM (SF-268): < 1%
- inhibition of growth at 10 µM (SF-295): < 1%
- inhibition of growth at 10 µM (SF-539): 20.9%
- inhibition of growth at 10 µM (SNB-19): < 1%
- inhibition of growth at 10 µM (SNB-75): 19.9%
- inhibition of growth at 10 µM (U-251): < 1%
- inhibition of growth at 10 µM (Malme-3M): < 1%
- inhibition of growth at 10 µM (M14): 15.4%
- inhibition of growth at 10 µM (MDA-MB-435): < 1%
- inhibition of growth at 10 µM (SK-MEL-2): < 1%
- inhibition of growth at 10 µM (SK-MEL-28): < 1%
- inhibition of growth at 10 µM (SK-MEL-5): < 1%
- inhibition of growth at 10 µM (UACC-257): 28.4%
- inhibition of growth at 10 µM (UACC-62): < 1%
- inhibition of growth at 10 µM (IGROV-1): 24.8%
- inhibition of growth at 10 µM (OVCAR-4): < 1%
- inhibition of growth at 10 µM (OVCAR-5): < 1%
- inhibition of growth at 10 µM (NCI/ADR-RES): 10.8%
- inhibition of growth at 10 µM (SK-OV-3): < 1%
- inhibition of growth at 10 µM (786-0): 29.9%
- inhibition of growth at 10 µM (A498): 57.8%
- inhibition of growth at 10 µM (CAKI-1): 20.8%
- inhibition of growth at 10 µM (RXF 393): < 1%
- inhibition of growth at 10 µM (SN12C): < 1%
- inhibition of growth at 10 µM (TK-10): < 1%
- inhibition of growth at 10 µM (UO-31): 46.5%
- inhibition of growth at 10 µM (MDA-MB-231): < 1%
- inhibition of growth at 10 µM (Hs-578T): < 1%
- inhibition of growth at 10 µM (T47D): 23.4%
